Data from ChEMBL document CHEMBL1212735, “Metronidazole resistance in Prevotella spp. and description of a new nim gene in Prevotella baroniae” (2010).
In brackets after ≈: the same amount, converted by molar mass.

Experiments:
Type in all cases: functional
Prevotella bivia [1] = assay: Antimicrobial activity against slow growing colonies of Prevotella bivia LBN 334 deficient in nim gene assessed as inhibition of growth at 48 hrs by agar dilution method; settings: LBN 334, 48 h
How it was run: (§1)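 Slowly growing colonies inside the Etest inhibition zone, seen after prolonged incubation (an additional 72 h after the 48 h reading), were subcultured without antibiotic. They were then retested for metronidazole MIC by agar dilution on supplemented brucella blood agar under anaerobic conditions.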

Prevotella baroniae [2] = assay: Antimicrobial activity against Prevotella baroniae LBP 19 expressing nim gene assessed as inhibition of growth at 48 hrs by agar dilution method; settings: Segatella baroniae, LBP 19, 48 h
How it was run: (§2)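 Metronidazole MIC by agar dilution (CLSI M11-A7) on brucella agar with 5% sheep blood, hemin and vitamin K1. Plates were read after 48 h at 35°C under anaerobic conditions. Susceptible was MIC ≤ 4 μg/ml and resistant MIC ≥ 8 μg/ml (EUCAST). B. fragilis ATCC 25285T and B. thetaiotaomicron ATCC 29741 were run as controls. Duplicate assays.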

Prevotella bivia [3] = assay: Antimicrobial activity against slow growing colonies of Prevotella bivia LBN 365 deficient in nim gene assessed as inhibition of growth at 48 hrs by agar dilution method; settings: LBN 365, 48 h
How it was run: (§3)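 Metronidazole MIC by agar dilution per CLSI M11-A7 on brucella agar with 5% sheep blood, hemin and vitamin K1. Plates incubated anaerobically at 35°C and read at 48 h, with a second reading after a further 72 h. B. fragilis ATCC 25285T and B. thetaiotaomicron ATCC 29741 served as controls. Done in duplicate; EUCAST breakpoints applied (S ≤4, R ≥8 μg/ml).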

Prevotella nanceiensis [4] = assay: Antimicrobial activity against slow growing colonies of Prevotella nanceiensis LBN 410 deficient in nim gene assessed as inhibition of growth at 48 hrs by agar dilution method; settings: Hoylesella nanceiensis, LBN 410, 48 h; how it was run: as §3
Prevotella baroniae [5] = assay: Antimicrobial activity against Prevotella baroniae LBN 427 expressing nimI gene assessed as inhibition of growth after three consecutive subcultures on compound free medium by agar dilution method; settings: Segatella baroniae
How it was run: (§4)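 Stability of induced resistance: metronidazole-selected isolates were subcultured three consecutive times on drug-free brucella blood agar (5% sheep blood, hemin, vitamin K1) under anaerobic conditions, then MIC was redetermined by CLSI agar dilution. Resistance was called stable if the MIC held within ±1 dilution. Duplicate experiments.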

Prevotella baroniae [6] = assay: Antimicrobial activity against Prevotella baroniae LBN 430 expressing nimI gene assessed as inhibition of growth after three consecutive subcultures on compound free medium by agar dilution method; settings: Segatella baroniae; how it was run: as §4
Prevotella bivia [7] = assay: Antimicrobial activity against Prevotella bivia LBN 339 deficient in nim gene assessed as inhibition of growth at 48 hrs by agar dilution method; settings: LBN 339, 48 h; how it was run: as §2
Prevotella bivia [8] = assay: Antimicrobial activity against Prevotella bivia LBP 69 deficient in nim gene assessed as inhibition of growth at 48 hrs by agar dilution method; settings: LBP 69, 48 h; how it was run: as §2
Prevotella baroniae [9] = assay: Antimicrobial activity against Prevotella baroniae LBN 427 expressing nimI gene assessed as inhibition of growth after several passages on plates containing increasing concentrations of compound by agar dilution method; settings: Segatella baroniae
How it was run: (§5)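 Induction of metronidazole resistance: bacterial suspensions inoculated onto brucella blood agar (5% sheep blood, hemin, vitamin K1) containing metronidazole at increasing concentrations, grown anaerobically at 37°C. Colonies growing at the highest concentration were retested for MIC by CLSI agar dilution on the same agar. Duplicate experiments.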

Prevotella nanceiensis [10] = assay: Antimicrobial activity against slow growing colonies of Prevotella nanceiensis LBP 66 deficient in nim gene assessed as inhibition of growth at 48 hrs by agar dilution method; settings: Hoylesella nanceiensis, LBP 66, 48 h; how it was run: as §3
Prevotella bivia [11] = assay: Antimicrobial activity against slow growing colonies of Prevotella bivia LBP 78 deficient in nim gene assessed as inhibition of growth at 48 hrs by agar dilution method; settings: LBP 78, 48 h; how it was run: as §3
Prevotella baroniae [12] = assay: Antimicrobial activity against Prevotella baroniae LBN 475 expressing nim gene assessed as inhibition of growth at 48 hrs by agar dilution method; settings: Segatella baroniae, LBN 475, 48 h; how it was run: as §2
Prevotella bivia [13] = assay: Antimicrobial activity against Prevotella bivia LBN 343 deficient in nim gene assessed as inhibition of growth at 48 hrs by agar dilution method; settings: LBN 343, 48 h
How it was run: (§6)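 Agar dilution MIC on brucella agar with 5% sheep blood, hemin and vitamin K1, following CLSI M11-A7. Plates read after 48 h at 35°C under anaerobic conditions, with B. fragilis ATCC 25285T and B. thetaiotaomicron ATCC 29741 as controls. Assays in duplicate. Isolates kept at −80°C in brucella broth with 15% glycerol. Interpretation used EUCAST breakpoints (S ≤4, R ≥8 μg/ml).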

Prevotella bivia [14] = assay: Antimicrobial activity against Prevotella bivia LBP 51 deficient in nim gene assessed as inhibition of growth at 48 hrs by agar dilution method; settings: LBP 51, 48 h; how it was run: as §2
Prevotella bivia [15] = assay: Antimicrobial activity against slow growing colonies of Prevotella bivia LBN 330 deficient in nim gene assessed as inhibition of growth at 48 hrs by agar dilution method; settings: LBN 330, 48 h; how it was run: as §1
Prevotella baroniae [16] = assay: Antimicrobial activity against Prevotella baroniae LBN 432 expressing nimI gene assessed as inhibition of growth after three consecutive subcultures on compound free medium by agar dilution method; settings: Segatella baroniae; how it was run: as §4
Prevotella bivia [17] = assay: Antimicrobial activity against Prevotella bivia LBN 332 deficient in nim gene assessed as inhibition of growth at 48 hrs by agar dilution method; settings: LBN 332, 48 h; how it was run: as §2
Prevotella bivia [18] = assay: Antimicrobial activity against Prevotella bivia LBN 445 deficient in nim gene assessed as inhibition of growth at 48 hrs by agar dilution method; settings: LBN 445, 48 h; how it was run: as §6
Prevotella baroniae [19] = assay: Antimicrobial activity against Prevotella baroniae LBP19 expressing nimI gene assessed as inhibition of growth after three consecutive subcultures on compound free medium by agar dilution method; settings: Segatella baroniae; how it was run: as §4
Prevotella nanceiensis [20] = assay: Antimicrobial activity against Prevotella nanceiensis LBN 297 deficient in nim gene assessed as inhibition of growth at 48 hrs by agar dilution method; settings: Hoylesella nanceiensis, LBN 297, 48 h; how it was run: as §2
Prevotella bivia [21] = assay: Antimicrobial activity against slow growing colonies of Prevotella bivia LBN 374 deficient in nim gene assessed as inhibition of growth at 48 hrs by agar dilution method; settings: LBN 374, 48 h; how it was run: as §3
Prevotella baroniae [22] = assay: Antimicrobial activity against Prevotella baroniae LBN 430 expressing nim gene assessed as inhibition of growth at 48 hrs by agar dilution method; settings: Segatella baroniae, LBN 430, 48 h; how it was run: as §2
Prevotella bivia [23] = assay: Antimicrobial activity against slow growing colonies of Prevotella bivia LBN 336 deficient in nim gene assessed as inhibition of growth at 48 hrs by agar dilution method; settings: LBN 336, 48 h; how it was run: as §1
Prevotella baroniae [24] = assay: Antimicrobial activity against Prevotella baroniae LBP19 expressing nimI gene assessed as inhibition of growth after several passages on plates containing increasing concentration of compound by agar dilution method; settings: Segatella baroniae; how it was run: as §5
Prevotella bivia [25] = assay: Antimicrobial activity against Prevotella bivia LBN 330 deficient in nim gene assessed as inhibition of growth at 48 hrs by agar dilution method; settings: LBN 330, 48 h; how it was run: as §2
Prevotella bivia [26] = assay: Antimicrobial activity against Prevotella bivia LBN 361 deficient in nim gene assessed as inhibition of growth at 48 hrs by agar dilution method; settings: LBN 361, 48 h; how it was run: as §2
Prevotella nanceiensis [27] = assay: Antimicrobial activity against slow growing colonies of Prevotella nanceiensis LBN 297 deficient in nim gene assessed as inhibition of growth at 48 hrs by agar dilution method; settings: Hoylesella nanceiensis, LBN 297, 48 h; how it was run: as §3

Cc1ncc([N+](=O)[O-])n1CCO [METRONIDAZOLE]
MIC (Prevotella bivia [1]): 16 µg/mL (≈ 93.5 µM) | MIC (Prevotella baroniae [2]): 1 µg/mL (≈ 5.84 µM) | MIC (Prevotella bivia [3]): 8 µg/mL (≈ 46.7 µM) | MIC (Prevotella nanceiensis [4]): 32 µg/mL (≈ 187 µM) | MIC (Prevotella baroniae [5]): 128 µg/mL (≈ 748 µM) | MIC (Prevotella baroniae [6]): 128 µg/mL (≈ 748 µM) | MIC (Prevotella bivia [7]): 2 µg/mL (≈ 11.7 µM) | MIC (Prevotella bivia [8]): 2 µg/mL (≈ 11.7 µM) | MIC (Prevotella baroniae [9]): 128 µg/mL (≈ 748 µM) | MIC (Prevotella nanceiensis [10]): 8 µg/mL (≈ 46.7 µM) | MIC (Prevotella bivia [11]): 8 µg/mL (≈ 46.7 µM) | MIC (Prevotella baroniae [12]): 4 µg/mL (≈ 23.4 µM) | MIC (Prevotella bivia [13]): 1 µg/mL (≈ 5.84 µM) | MIC (Prevotella bivia [14]): 2 µg/mL (≈ 11.7 µM) | MIC (Prevotella bivia [15]): 16 µg/mL (≈ 93.5 µM) | MIC (Prevotella baroniae [16]): 64 µg/mL (≈ 374 µM) | MIC (Prevotella bivia [17]): 4 µg/mL (≈ 23.4 µM) | MIC (Prevotella bivia [18]): 0.5 µg/mL (≈ 2.92 µM) | MIC (Prevotella baroniae [19]): 128 µg/mL (≈ 748 µM) | MIC (Prevotella nanceiensis [20]): 2 µg/mL (≈ 11.7 µM) | MIC (Prevotella bivia [21]): 8 µg/mL (≈ 46.7 µM) | MIC (Prevotella baroniae [22]): 4 µg/mL (≈ 23.4 µM) | MIC (Prevotella bivia [23]): 32 µg/mL (≈ 187 µM) | MIC (Prevotella baroniae [24]): 128 µg/mL (≈ 748 µM) | MIC (Prevotella bivia [25]): 2 µg/mL (≈ 11.7 µM) | MIC (Prevotella bivia [26]): 2 µg/mL (≈ 11.7 µM) | MIC (Prevotella nanceiensis [27]): 16 µg/mL (≈ 93.5 µM)
